{"data": "Measured values collected from several papers"}
{"SMILES": "CCCCCCC/C=C/C(=O)N1C(=O)/C(=C(/C)O)C(=O)C1CCCCN (stereo not drawn)", "target or system": "Burkholderia cepacia", "assay": "microbial growth", "system": "ATCC25416", "quantity": "MIC", "value": "> 200 µg/mL"}
{"SMILES": "O=C(Oc1ccc(Cl)cc1)[c-]1cccc1.[Fe+2].c1cc[cH-]c1", "target or system": "MCF-10A", "assay": "cell growth or viability, MTT", "conditions": "72 h", "quantity": "IC50", "value": "500 µM"}
{"SMILES": "CCCCCCC/C=C/C(=O)N1C(=O)/C(=C(\\O)c2ccc(O)cc2)C(=O)C1CC(C)C (stereo not drawn)", "target or system": "Burkholderia cepacia", "assay": "microbial growth", "system": "ATCC25416", "quantity": "MIC", "value": "100 µg/mL"}
{"SMILES": "CN(c1ccccc1)S(=O)(=O)c1cc(C(=O)NCc2ccco2)ccc1Cl", "target or system": "human PBMC", "assay": "cell migration", "conditions": "10 µM", "quantity": "inhibition", "value": "82%"}
{"SMILES": "O=c1ccc2ccc3occc3c2o1", "assay": "tubulin polymerisation, inhibitor", "conditions": "10 µM", "quantity": "inhibition", "value": "57.1%"}
{"SMILES": "C/C(O)=C1\\C(=O)C(CC(C)C)N(C(=O)CCCCCc2ccccc2)C1=O (stereo not drawn)", "target or system": "Burkholderia cepacia", "assay": "microbial growth", "system": "ATCC25416", "quantity": "MIC", "value": "> 200 µg/mL"}
{"SMILES": "C=C(CCC=C(C)C)[C@H]1CC[C@H]2[C@@H]3CC=C4C[C@@H](O)CC[C@]4(C)[C@H]3CC[C@]12C", "target or system": "Leishmania mexicana", "assay": "parasite growth", "conditions": "48 h, promastigote", "quantity": "IC50", "value": "> 262 µM"}
{"SMILES": "O=C(N/N=C1\\C(=O)N(Cc2ccccc2)c2ccc(Cl)cc21)c1cc2ccccc2[nH]1", "target or system": "MCF-10A", "assay": "cell growth or viability", "conditions": "72 h", "quantity": "IC50", "value": "2 µM"}
{"SMILES": "NS(=O)(=O)c1cc(C(=O)O)c(NCc2ccco2)cc1Cl", "target or system": "human PBMC", "assay": "cell migration", "conditions": "10 µM", "quantity": "inhibition", "value": "89%"}
{"SMILES": "Cc1cc(C)c(-n2ccn(-c3c(C)cc(C)cc3C)c2=[Se])c(C)c1", "target or system": "HCT-15", "assay": "cell growth or viability, MTT", "conditions": "72 h", "quantity": "IC50", "value": "10.7 µM"}
{"SMILES": "CCCCCCC/C=C/C(=O)N1C(=O)/C(=C(/C)O)C(=O)C1Cc1ccc(OC(C)(C)C)cc1 (stereo not drawn)", "target or system": "Burkholderia cepacia", "assay": "microbial growth", "system": "ATCC25416", "quantity": "MIC", "value": "> 200 µg/mL"}
{"SMILES": "C[C@]12CCC(=O)C(O)=C1CC[C@@H]1[C@@H]2CC[C@]2(C)C(=O)CC[C@@H]12", "target or system": "CAL-27", "assay": "cell growth or viability", "conditions": "72 h", "quantity": "IC50", "value": "> 20 µM"}
